Measurements: ChEMBL document CHEMBL1155016, “Locking the two ends of tetrapeptidic HTLV-I protease inhibitors inside the enzyme” (Bioorg Med Chem, 2008)
Starred links: 1 amine or outer side, 2 acyl side, 3 side chain; linkers in the order of their positions; H or OH if unused. Non-standard residues stand in square brackets, D forms with d. Residues, ends and D or L forms follow the SMILES beside them. X1 = O=C([C@@H](O)[C@H](Cc1ccccc1)N[*:1])[*:2]; Thz(5,5-Me2) = CC1(C)SCN[C@@H]1C(=O)O; Phg = N[C@H](C(=O)O)c1ccccc1; Tle = CC(C)(C)[C@H](N)C(=O)O

Legend:
Protease = Protease (Human T-cell leukemia virus type I, UniProt Q82134, L40I); assay: Inhibition of HTLV1 protease L40I mutant
Protease, sequence (Q82134 entry or part of it L40I): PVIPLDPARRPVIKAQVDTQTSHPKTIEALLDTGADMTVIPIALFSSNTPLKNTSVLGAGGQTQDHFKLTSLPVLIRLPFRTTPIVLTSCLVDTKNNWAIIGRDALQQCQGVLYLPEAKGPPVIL
Outline: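 HTLV-I protease carrying the L40I substitution, which blocks autolysis and stabilises the enzyme; run by the group's earlier reported protocol; potency given as IC50 in nM.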

[1] = biological target: Protease (Human immunodeficiency virus 1) (UniProt Q9YQ12); assay: Inhibition of HIV1 protease at 50 nM
Protease (Human immunodeficiency virus 1), sequence (Q9YQ12 as listed by the source): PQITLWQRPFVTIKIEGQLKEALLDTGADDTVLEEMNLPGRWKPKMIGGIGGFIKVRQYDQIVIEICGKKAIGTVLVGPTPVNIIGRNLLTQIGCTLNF

SMILES	IC50 (Protease)	inhibition [1]
C=CCCC(=O)N[C@H](C(=O)N[C@H](C(=O)N[C@@H](Cc1ccccc1)[C@H](O)C(=O)N1CSC(C)(C)[C@H]1C(=O)NC(C)C(C)C)C(C)(C)C)c1ccccc1 (stereo partly drawn)	87 nM	> 98%
CC(=O)N[C@H](C(=O)N[C@H](C(=O)N[C@@H](Cc1ccccc1)[C@H](O)C(=O)N1CSC(C)(C)[C@H]1C(=O)NCC1CC1)C(C)(C)C)c1ccccc1	146 nM	> 98%
CC(C)CC(=O)N[C@H](C(=O)N[C@H](C(=O)N[C@@H](Cc1ccccc1)[C@H](O)C(=O)N1CSC(C)(C)[C@H]1C(=O)NC(C)C(C)(C)C)C(C)(C)C)c1ccccc1 (stereo partly drawn)	84 nM	> 98%
CCC(=O)N[C@H](C(=O)N[C@H](C(=O)N[C@@H](Cc1ccccc1)[C@H](O)C(=O)N1CSC(C)(C)[C@H]1C(=O)NCC1CC1)C(C)(C)C)c1ccccc1	145 nM	> 98%
CCC(=O)N[C@H](C(=O)N[C@H](C(=O)N[C@@H](Cc1ccccc1)[C@H](O)C(=O)N1CSC(C)(C)[C@H]1C(=O)NCC(C)(C)C)C(C)(C)C)c1ccccc1	98 nM	> 98%
CC(C)(C)[C@H](NC(=O)[C@@H](NC(=O)C1CC1)c1ccccc1)C(=O)N[C@@H](Cc1ccccc1)[C@H](O)C(=O)N1CSC(C)(C)[C@H]1C(=O)NCC1CC1	142 nM	> 98%
CC(C)C(=O)N[C@H](C(=O)N[C@H](C(=O)N[C@@H](Cc1ccccc1)[C@H](O)C(=O)N1CSC(C)(C)[C@H]1C(=O)NC(C)C(C)C)C(C)(C)C)c1ccccc1 (stereo partly drawn)	122 nM	> 98%
CC(C)C(C)NC(=O)[C@H]1N(C(=O)[C@@H](O)[C@H](Cc2ccccc2)NC(=O)[C@@H](NC(=O)[C@@H](NC(=O)C(C)(C)C)c2ccccc2)C(C)(C)C)CSC1(C)C (stereo partly drawn)	133 nM	> 98%
CC(NC(=O)[C@H]1N(C(=O)[C@@H](O)[C@H](Cc2ccccc2)NC(=O)[C@@H](NC(=O)[C@@H](NC(=O)C(C)(C)C)c2ccccc2)C(C)(C)C)CSC1(C)C)C(C)(C)C (stereo partly drawn)	97 nM	> 98%
CC(C)(C)CNC(=O)[C@H]1N(C(=O)[C@@H](O)[C@H](Cc2ccccc2)NC(=O)[C@@H](NC(=O)[C@@H](NC(=O)C2CC2)c2ccccc2)C(C)(C)C)CSC1(C)C	86 nM	> 98%
CC(C)(C)[C@H](NC(=O)[C@@H](N)c1ccccc1)C(=O)N[C@@H](Cc1ccccc1)[C@H](O)C(=O)N1CSC(C)(C)[C@H]1C(=O)NCC1CC1	928 nM	> 98%
CC(=O)N[C@H](C(=O)N[C@H](C(=O)N[C@@H](Cc1ccccc1)[C@H](O)C(=O)N1CSC(C)(C)[C@H]1C(=O)NC(C)C(C)C)C(C)(C)C)c1ccccc1 (stereo partly drawn)	136 nM	> 98%
CC(=O)N[C@H](C(=O)N[C@H](C(=O)N[C@@H](Cc1ccccc1)[C@H](O)C(=O)N1CSC(C)(C)[C@H]1C(=O)NC(C)C(C)(C)C)C(C)(C)C)c1ccccc1 (stereo partly drawn)	106 nM	> 98%
CC(C)CCNC(=O)[C@H]1N(C(=O)[C@@H](O)[C@H](Cc2ccccc2)NC(=O)[C@@H](NC(=O)[C@@H](N)c2ccccc2)C(C)(C)C)CSC1(C)C	372 nM	> 98%
CC(C)CC(=O)N[C@H](C(=O)N[C@H](C(=O)N[C@@H](Cc1ccccc1)[C@H](O)C(=O)N1CSC(C)(C)[C@H]1C(=O)NC(C)C(C)C)C(C)(C)C)c1ccccc1 (stereo partly drawn)	107 nM	> 98%
CC[C@H](C)[C@H](NC(C)=O)C(=O)N[C@H](C(=O)N[C@@H](Cc1ccccc1)[C@H](O)C(=O)N1CSC(C)(C)[C@H]1C(=O)N[C@H](C(=O)N[C@@H](CCSC)C(N)=O)[C@@H](C)CC)[C@@H](C)CC (Ac-II[X1][Thz(5,5-Me2)]IM-NH2)	88 nM	> 98%
CC(C)CC(=O)N[C@H](C(=O)N[C@H](C(=O)N[C@@H](Cc1ccccc1)[C@H](O)C(=O)N1CSC(C)(C)[C@H]1C(=O)NCC1CC1)C(C)(C)C)c1ccccc1	132 nM	> 98%
CC(C)CNC(=O)[C@H]1N(C(=O)[C@@H](O)[C@H](Cc2ccccc2)NC(=O)[C@@H](NC(=O)[C@@H](NC(=O)C2CC2)c2ccccc2)C(C)(C)C)CSC1(C)C	97 nM	> 98%
CC[C@H](C)[C@H](NC(=O)[C@H]1N(C(=O)[C@@H](O)[C@H](Cc2ccccc2)NC(=O)[C@@H](NC(=O)[C@@H](NC(C)=O)c2ccccc2)C(C)(C)C)CSC1(C)C)C(N)=O (Ac-[Phg][Tle][X1][Thz(5,5-Me2)]I-NH2)	144 nM	> 98%
CC(C)C(=O)N[C@H](C(=O)N[C@H](C(=O)N[C@@H](Cc1ccccc1)[C@H](O)C(=O)N1CSC(C)(C)[C@H]1C(=O)NC(C)C(C)(C)C)C(C)(C)C)c1ccccc1 (stereo partly drawn)	84 nM	> 98%
CC(C)(C)CNC(=O)[C@H]1N(C(=O)[C@@H](O)[C@H](Cc2ccccc2)NC(=O)[C@@H](NC(=O)[C@@H](N)c2ccccc2)C(C)(C)C)CSC1(C)C	180 nM	> 98%
CC(=O)N[C@H](C(=O)N[C@H](C(=O)N[C@@H](Cc1ccccc1)[C@H](O)C(=O)N1CSC(C)(C)[C@H]1C(=O)NCC(C)C)C(C)(C)C)c1ccccc1	107 nM	> 98%

SMILES	IC50 (Protease)	inhibition [1]
CC(NC(=O)[C@H]1N(C(=O)[C@@H](O)[C@H](Cc2ccccc2)NC(=O)[C@@H](NC(=O)[C@@H](NC(=O)C2CC2)c2ccccc2)C(C)(C)C)CSC1(C)C)C(C)(C)C (stereo partly drawn)	85 nM	> 98%
CC(C)CCNC(=O)[C@H]1N(C(=O)[C@@H](O)[C@H](Cc2ccccc2)NC(=O)[C@@H](NC(=O)[C@@H](NC(=O)CC(C)C)c2ccccc2)C(C)(C)C)CSC1(C)C	107 nM	> 98%
CC(C)C(=O)N[C@H](C(=O)N[C@H](C(=O)N[C@@H](Cc1ccccc1)[C@H](O)C(=O)N1CSC(C)(C)[C@H]1C(=O)NCC1CC1)C(C)(C)C)c1ccccc1	134 nM	> 98%
CCC(=O)N[C@H](C(=O)N[C@H](C(=O)N[C@@H](Cc1ccccc1)[C@H](O)C(=O)N1CSC(C)(C)[C@H]1C(=O)NCC(C)C)C(C)(C)C)c1ccccc1	105 nM	> 98%
CCC(=O)N[C@H](C(=O)N[C@H](C(=O)N[C@@H](Cc1ccccc1)[C@H](O)C(=O)N1CSC(C)(C)[C@H]1C(=O)NC(C)C(C)C)C(C)(C)C)c1ccccc1 (stereo partly drawn)	129 nM	> 98%
CCCC(=O)N[C@H](C(=O)N[C@H](C(=O)N[C@@H](Cc1ccccc1)[C@H](O)C(=O)N1CSC(C)(C)[C@H]1C(=O)NC(C)C(C)C)C(C)(C)C)c1ccccc1 (stereo partly drawn)	659 nM	> 98%
CC(C)CC(=O)N[C@H](C(=O)N[C@H](C(=O)N[C@@H](Cc1ccccc1)[C@H](O)C(=O)N1CSC(C)(C)[C@H]1C(=O)NCC(C)(C)C)C(C)(C)C)c1ccccc1	82 nM	> 98%
CCCC(=O)N[C@H](C(=O)N[C@H](C(=O)N[C@@H](Cc1ccccc1)[C@H](O)C(=O)N1CSC(C)(C)[C@H]1C(=O)NCCC(C)C)C(C)(C)C)c1ccccc1	95 nM	> 98%
CC(C)C(C)NC(=O)[C@H]1N(C(=O)[C@@H](O)[C@H](Cc2ccccc2)NC(=O)[C@@H](NC(=O)[C@@H](NC(=O)C2CC2)c2ccccc2)C(C)(C)C)CSC1(C)C (stereo partly drawn)	90 nM	> 98%
CC(C)CNC(=O)[C@H]1N(C(=O)[C@@H](O)[C@H](Cc2ccccc2)NC(=O)[C@@H](NC(=O)[C@@H](NC(=O)C(C)C)c2ccccc2)C(C)(C)C)CSC1(C)C	94 nM	> 98%
CCCC(=O)N[C@H](C(=O)N[C@H](C(=O)N[C@@H](Cc1ccccc1)[C@H](O)C(=O)N1CSC(C)(C)[C@H]1C(=O)NC(C)C(C)(C)C)C(C)(C)C)c1ccccc1 (stereo partly drawn)	94 nM	> 98%
CC(C)CNC(=O)[C@H]1N(C(=O)[C@@H](O)[C@H](Cc2ccccc2)NC(=O)[C@@H](NC(=O)[C@@H](N)c2ccccc2)C(C)(C)C)CSC1(C)C	332 nM	> 98%
CCCC(=O)N[C@H](C(=O)N[C@H](C(=O)N[C@@H](Cc1ccccc1)[C@H](O)C(=O)N1CSC(C)(C)[C@H]1C(=O)NCC(C)C)C(C)(C)C)c1ccccc1	104 nM	> 98%
CSCC[C@H](NC(=O)[C@@H](NC(=O)[C@@H]1CCCN1C(=O)[C@@H](O)[C@H](Cc1ccccc1)NC(=O)[C@@H](NC(=O)[C@H](CCC(N)=O)NC(=O)[C@@H]1CCCN1)C(C)C)C(C)C)C(=O)N[C@@H](Cc1cnc[nH]1)C(=O)O	159 nM	> 98%
CC(C)CNC(=O)[C@H]1N(C(=O)[C@@H](O)[C@H](Cc2ccccc2)NC(=O)[C@@H](NC(=O)[C@@H](NC(=O)CC(C)C)c2ccccc2)C(C)(C)C)CSC1(C)C	102 nM	> 98%
CC(=O)N[C@H](C(=O)N[C@H](C(=O)N[C@@H](Cc1ccccc1)[C@H](O)C(=O)N1CSC(C)(C)[C@H]1C(=O)NCC(C)(C)C)C(C)(C)C)c1ccccc1	113 nM	> 98%
CC(C)(C)CNC(=O)[C@H]1N(C(=O)[C@@H](O)[C@H](Cc2ccccc2)NC(=O)[C@@H](NC(=O)[C@@H](NC(=O)C(C)(C)C)c2ccccc2)C(C)(C)C)CSC1(C)C	97 nM	> 98%
CCC(=O)N[C@H](C(=O)N[C@H](C(=O)N[C@@H](Cc1ccccc1)[C@H](O)C(=O)N1CSC(C)(C)[C@H]1C(=O)NC(C)C(C)(C)C)C(C)(C)C)c1ccccc1 (stereo partly drawn)	103 nM	> 98%
CC(NC(=O)[C@H]1N(C(=O)[C@@H](O)[C@H](Cc2ccccc2)NC(=O)[C@@H](NC(=O)[C@@H](N)c2ccccc2)C(C)(C)C)CSC1(C)C)C(C)(C)C (stereo partly drawn)	156 nM	> 98%
CC(C)C(C)NC(=O)[C@H]1N(C(=O)[C@@H](O)[C@H](Cc2ccccc2)NC(=O)[C@@H](NC(=O)[C@@H](N)c2ccccc2)C(C)(C)C)CSC1(C)C (stereo partly drawn)	354 nM	> 98%
CC(C)C(=O)N[C@H](C(=O)N[C@H](C(=O)N[C@@H](Cc1ccccc1)[C@H](O)C(=O)N1CSC(C)(C)[C@H]1C(=O)NCC(C)(C)C)C(C)(C)C)c1ccccc1	78 nM	> 98%
CC(C)(C)C(=O)N[C@H](C(=O)N[C@H](C(=O)N[C@@H](Cc1ccccc1)[C@H](O)C(=O)N1CSC(C)(C)[C@H]1C(=O)NCC1CC1)C(C)(C)C)c1ccccc1	187 nM	> 98%
